In one series the test system is COLO 205. Kind of series: Cytotoxicity against human COLO205 cells expressing b-Raf V600E mutant after 72 hrs by MTS assay. In kind it is functional, cell-based. As to conditions: COLO 205, 72 h. The method, boiled down: (§1)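 Human BRAF(V600E) line seeded at 3000–10,000 cells per 96 well, allowed 16 h at 37 °C in humidified 5% CO2. Then exposed 72 h to an eleven-point compound dilution in duplicate. NADH measured by MTS tetrazolium conversion, read at OD 490 nm. EC50 taken from compound concentration vs total NADH.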

Series [1] deals with Dual specificity mitogen-activated protein kinase kinase 1 (Homo sapiens, UniProt Q02750). Kind of series: Inhibition of MEK1 by cascade assay method. The method, boiled down: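 Cascade format, compounds serially diluted in DMSO, then in 50 mM HEPES pH 7.3, 10 mM NaCl, 10 mM MgCl2, 0.01% Brij35, 1 mM DTT. Reaction started with 1 nM MEK1 and 400 µM ATP (also run at 10 µM). Product read by IMAP fluorescence polarization. IC50 fitted with standard models.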
Dual specificity mitogen-activated protein kinase kinase 1, sequence (Q02750 whole entry): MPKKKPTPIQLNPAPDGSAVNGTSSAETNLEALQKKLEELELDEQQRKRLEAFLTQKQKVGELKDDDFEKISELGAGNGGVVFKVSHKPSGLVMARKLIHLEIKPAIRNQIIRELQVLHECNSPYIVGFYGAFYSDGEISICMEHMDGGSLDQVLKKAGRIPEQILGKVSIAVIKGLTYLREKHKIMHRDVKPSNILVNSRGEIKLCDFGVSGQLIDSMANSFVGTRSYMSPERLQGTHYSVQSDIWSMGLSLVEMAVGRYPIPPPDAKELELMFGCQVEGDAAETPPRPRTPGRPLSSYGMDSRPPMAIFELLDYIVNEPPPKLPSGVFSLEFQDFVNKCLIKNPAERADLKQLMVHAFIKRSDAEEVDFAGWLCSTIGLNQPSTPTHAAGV

A short description of series [2]: Half life in human liver microsomes. In kind it is ADME, Microsome. (Microsomes from liver hold many membrane-bound enzymes, among them those of drug oxidation.)
Series [3] is described as follows: Half life in rat liver microsomes. In kind it is ADME, Microsome.
The test system of the next series is A-375. Kind of series: Cytotoxicity against human A375 cells expressing b-Raf V600E mutant after 72 hrs by MTS assay. In kind it is functional, cell-based. Particulars: A-375, 72 h. The method, boiled down: as §1
For series [4], the target named is Epidermal growth factor receptor (Homo sapiens) (UniProt P00533). Kind of series: Inhibition of EGFR at 10 uM.
Series [5] addresses Protein kinase C alpha type (Homo sapiens) (UniProt P17252). Kind of series: Inhibition of PKCalpha at 10 uM.
Series [6] addresses 3-phosphoinositide-dependent protein kinase 1 (PDPK1) (Homo sapiens) (UniProt O15530). Briefly: Inhibition of PDK1 at 10 uM.
Series [7] addresses Platelet-derived growth factor receptor beta (Homo sapiens) (UniProt P09619). Briefly: Inhibition of PDGFRbeta at 10 uM.
Series [8] addresses Cyclin-dependent kinase 2/cyclin A (Homo sapiens) (UniProt P24941+P20248+P78396). Kind of series: Inhibition of CDK2/cyclinA at 10 uM. In kind it is protein-complex assay.
Series [9] has as its target Insulin receptor (Homo sapiens) (UniProt P06213). Briefly: Inhibition of insulin receptor at 10 uM.
Series [10] deals with Calcium/calmodulin-dependent protein kinase type 1D (Homo sapiens) (UniProt Q8IU85). Briefly: Inhibition of CamK1delta at 10 uM.
Calcium/calmodulin-dependent protein kinase type 1D (Homo sapiens), sequence (Q8IU85 whole entry, looked up): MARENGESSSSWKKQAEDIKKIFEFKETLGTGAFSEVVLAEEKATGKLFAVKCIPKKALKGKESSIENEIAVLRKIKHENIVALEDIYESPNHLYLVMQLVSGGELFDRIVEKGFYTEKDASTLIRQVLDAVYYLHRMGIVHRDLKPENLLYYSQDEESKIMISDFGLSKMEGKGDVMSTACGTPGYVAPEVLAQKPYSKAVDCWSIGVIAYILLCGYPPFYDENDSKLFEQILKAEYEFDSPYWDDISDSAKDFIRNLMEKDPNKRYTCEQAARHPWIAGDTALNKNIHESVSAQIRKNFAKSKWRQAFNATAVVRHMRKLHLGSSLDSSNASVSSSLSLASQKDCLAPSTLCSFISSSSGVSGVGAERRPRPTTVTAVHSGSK
For series [11], the target named is RAF proto-oncogene serine/threonine-protein kinase (Homo sapiens) (UniProt P04049). Briefly: Inhibition of c-RAF at 10 uM.
Series [12] addresses Serine/threonine-protein kinase PLK3 (Homo sapiens) (UniProt Q9H4B4). Briefly: Inhibition of PLK3 at 10 uM.
The target in series [13] is Tyrosine-protein kinase SYK (Homo sapiens) (UniProt P43405). Briefly: Inhibition of Syk at 10 uM.
The target of series [14] is RAC-gamma serine/threonine-protein kinase (Homo sapiens) (UniProt Q9Y243). Briefly: Inhibition of AKT3 at 10 uM.
RAC-gamma serine/threonine-protein kinase (Homo sapiens), sequence (Q9Y243 whole entry): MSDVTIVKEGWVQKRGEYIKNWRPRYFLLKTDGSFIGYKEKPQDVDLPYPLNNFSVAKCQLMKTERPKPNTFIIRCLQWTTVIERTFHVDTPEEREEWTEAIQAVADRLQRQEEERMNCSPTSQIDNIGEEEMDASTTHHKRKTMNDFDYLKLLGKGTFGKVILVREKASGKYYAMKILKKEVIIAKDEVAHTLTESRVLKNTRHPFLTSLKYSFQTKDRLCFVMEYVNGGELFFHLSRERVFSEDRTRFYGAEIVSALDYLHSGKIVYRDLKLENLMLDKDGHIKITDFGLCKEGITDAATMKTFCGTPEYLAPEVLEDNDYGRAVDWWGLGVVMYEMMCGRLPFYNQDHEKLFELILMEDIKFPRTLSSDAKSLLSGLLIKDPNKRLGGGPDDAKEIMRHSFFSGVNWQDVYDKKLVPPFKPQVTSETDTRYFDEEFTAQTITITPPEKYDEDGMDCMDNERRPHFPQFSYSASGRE
The target of series [15] is Tyrosine-protein kinase ABL1 (Homo sapiens) (UniProt P00519). Briefly: Inhibition of Abl1 at 10 uM.
The target in series [16] is Glycogen synthase kinase-3 beta (Homo sapiens) (UniProt P49841). Kind of series: Inhibition of GSK3-beta at 10 uM.
Glycogen synthase kinase-3 beta (Homo sapiens), sequence (P49841 whole entry, looked up): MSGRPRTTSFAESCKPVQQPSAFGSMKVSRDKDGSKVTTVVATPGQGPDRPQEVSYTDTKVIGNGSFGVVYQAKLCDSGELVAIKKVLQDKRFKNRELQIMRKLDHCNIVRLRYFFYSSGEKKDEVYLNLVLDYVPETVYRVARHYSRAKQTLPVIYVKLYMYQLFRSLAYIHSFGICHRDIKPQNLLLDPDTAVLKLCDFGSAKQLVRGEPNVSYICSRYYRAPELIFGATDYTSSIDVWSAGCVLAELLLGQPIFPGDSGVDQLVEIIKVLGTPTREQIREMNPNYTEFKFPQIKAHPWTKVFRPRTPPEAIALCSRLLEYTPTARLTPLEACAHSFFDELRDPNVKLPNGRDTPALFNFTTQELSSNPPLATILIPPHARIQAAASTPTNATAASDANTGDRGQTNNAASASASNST
For series [17], the target named is Angiopoietin-1 receptor (Homo sapiens) (UniProt Q02763). Briefly: Inhibition of Tie2 at 10 uM.
For series [18], the target named is Proto-oncogene tyrosine-protein kinase Src (Homo sapiens) (UniProt P12931). Briefly: Inhibition of c-SRC at 10 uM.
Proto-oncogene tyrosine-protein kinase Src (Homo sapiens), sequence (P12931 2-536 limits assumed): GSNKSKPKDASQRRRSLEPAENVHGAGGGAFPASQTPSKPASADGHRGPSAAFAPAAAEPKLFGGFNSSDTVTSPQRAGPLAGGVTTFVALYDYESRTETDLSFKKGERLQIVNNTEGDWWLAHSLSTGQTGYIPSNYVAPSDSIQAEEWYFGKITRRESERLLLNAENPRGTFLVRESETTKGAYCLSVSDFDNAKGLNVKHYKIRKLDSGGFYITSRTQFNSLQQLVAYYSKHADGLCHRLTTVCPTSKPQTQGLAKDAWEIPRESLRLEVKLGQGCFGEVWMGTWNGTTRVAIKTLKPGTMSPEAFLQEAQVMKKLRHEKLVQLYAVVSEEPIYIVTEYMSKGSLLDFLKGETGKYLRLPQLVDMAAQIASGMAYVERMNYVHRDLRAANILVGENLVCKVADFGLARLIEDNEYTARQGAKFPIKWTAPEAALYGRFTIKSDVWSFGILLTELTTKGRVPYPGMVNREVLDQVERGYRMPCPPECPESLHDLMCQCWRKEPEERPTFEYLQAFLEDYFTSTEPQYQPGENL
Series [19] has as its target Hepatocyte growth factor receptor (Homo sapiens) (UniProt P08581). Briefly: Inhibition of c-Met at 10 uM.
Series [20] concerns the target T1, Tyrosine-protein kinase JAK3 (Homo sapiens) (UniProt P52333).
T1 sequence (whole entry): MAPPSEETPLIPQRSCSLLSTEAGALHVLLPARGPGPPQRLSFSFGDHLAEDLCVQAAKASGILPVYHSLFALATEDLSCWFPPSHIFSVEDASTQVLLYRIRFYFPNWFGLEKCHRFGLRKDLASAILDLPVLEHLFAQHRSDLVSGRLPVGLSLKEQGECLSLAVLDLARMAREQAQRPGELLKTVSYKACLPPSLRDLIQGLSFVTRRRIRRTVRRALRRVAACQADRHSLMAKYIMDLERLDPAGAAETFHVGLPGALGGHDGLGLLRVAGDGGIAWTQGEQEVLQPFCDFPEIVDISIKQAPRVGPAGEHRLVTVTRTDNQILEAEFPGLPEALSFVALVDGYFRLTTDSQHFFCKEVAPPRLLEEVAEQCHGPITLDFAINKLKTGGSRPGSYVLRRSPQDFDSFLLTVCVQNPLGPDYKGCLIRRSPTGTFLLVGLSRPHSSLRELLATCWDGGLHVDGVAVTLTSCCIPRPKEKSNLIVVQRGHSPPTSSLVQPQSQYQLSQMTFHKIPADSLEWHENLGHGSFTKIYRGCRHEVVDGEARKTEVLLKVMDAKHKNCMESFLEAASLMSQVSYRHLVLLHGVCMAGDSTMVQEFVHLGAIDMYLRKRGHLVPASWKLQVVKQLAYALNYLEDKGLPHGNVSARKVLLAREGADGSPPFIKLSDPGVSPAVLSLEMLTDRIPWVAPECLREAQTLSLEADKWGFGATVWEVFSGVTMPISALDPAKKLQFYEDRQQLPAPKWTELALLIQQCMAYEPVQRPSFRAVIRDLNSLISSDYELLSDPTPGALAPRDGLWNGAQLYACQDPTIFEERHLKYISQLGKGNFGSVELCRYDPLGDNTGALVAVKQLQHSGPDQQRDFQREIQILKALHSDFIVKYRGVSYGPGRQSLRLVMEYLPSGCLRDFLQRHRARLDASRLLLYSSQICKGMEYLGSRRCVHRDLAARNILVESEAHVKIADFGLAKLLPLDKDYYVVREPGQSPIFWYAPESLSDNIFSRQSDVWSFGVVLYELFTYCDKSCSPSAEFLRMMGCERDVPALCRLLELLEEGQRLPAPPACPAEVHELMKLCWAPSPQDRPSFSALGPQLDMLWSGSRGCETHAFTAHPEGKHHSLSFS
Kind of series: Inhibition of JAK3 at 10 uM.

For series [21], the target named is Mitogen-activated protein kinase 14 (Homo sapiens) (UniProt Q16539). Briefly: Inhibition of P38alpha at 10 uM.

Active and inactive are the calls of the source. No cut-off for these calls is given here.

Insulin receptor (Homo sapiens), sequence (P06213 28-758 limits assumed): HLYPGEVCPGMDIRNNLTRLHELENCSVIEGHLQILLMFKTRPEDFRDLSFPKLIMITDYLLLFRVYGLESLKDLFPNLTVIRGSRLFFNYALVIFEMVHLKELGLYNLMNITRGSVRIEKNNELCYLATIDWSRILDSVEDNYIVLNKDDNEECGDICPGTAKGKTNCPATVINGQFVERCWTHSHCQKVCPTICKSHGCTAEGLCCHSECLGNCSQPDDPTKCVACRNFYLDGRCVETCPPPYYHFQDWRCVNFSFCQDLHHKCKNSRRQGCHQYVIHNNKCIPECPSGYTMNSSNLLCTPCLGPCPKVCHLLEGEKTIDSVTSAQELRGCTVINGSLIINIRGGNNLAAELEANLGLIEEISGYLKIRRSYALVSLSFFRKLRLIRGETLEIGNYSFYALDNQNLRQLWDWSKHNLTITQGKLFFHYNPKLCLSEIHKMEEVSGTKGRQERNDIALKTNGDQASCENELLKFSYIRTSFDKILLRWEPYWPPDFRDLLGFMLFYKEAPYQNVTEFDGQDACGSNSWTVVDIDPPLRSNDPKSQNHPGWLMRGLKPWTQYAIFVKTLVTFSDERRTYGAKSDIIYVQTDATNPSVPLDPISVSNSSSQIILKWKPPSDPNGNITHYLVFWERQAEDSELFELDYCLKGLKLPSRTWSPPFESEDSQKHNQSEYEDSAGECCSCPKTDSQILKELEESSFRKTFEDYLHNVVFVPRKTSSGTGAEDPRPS
Insulin receptor (Homo sapiens), sequence (P06213 763-1382 limits assumed): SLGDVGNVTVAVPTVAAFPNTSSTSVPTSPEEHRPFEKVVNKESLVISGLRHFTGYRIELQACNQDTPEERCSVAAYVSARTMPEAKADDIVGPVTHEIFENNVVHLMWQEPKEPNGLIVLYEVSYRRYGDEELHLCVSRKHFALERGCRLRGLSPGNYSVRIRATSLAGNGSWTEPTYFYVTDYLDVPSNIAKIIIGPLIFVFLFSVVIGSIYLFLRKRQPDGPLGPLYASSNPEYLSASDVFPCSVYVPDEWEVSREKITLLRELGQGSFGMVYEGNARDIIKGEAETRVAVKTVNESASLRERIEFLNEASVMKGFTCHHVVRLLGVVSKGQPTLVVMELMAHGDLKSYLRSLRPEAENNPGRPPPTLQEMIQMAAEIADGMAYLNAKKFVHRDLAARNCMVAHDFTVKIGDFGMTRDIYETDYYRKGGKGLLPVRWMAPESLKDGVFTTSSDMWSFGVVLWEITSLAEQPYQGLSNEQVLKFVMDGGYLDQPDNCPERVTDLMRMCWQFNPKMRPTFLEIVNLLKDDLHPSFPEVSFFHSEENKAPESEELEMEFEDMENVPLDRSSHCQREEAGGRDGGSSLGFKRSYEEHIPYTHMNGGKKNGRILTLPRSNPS
Hepatocyte growth factor receptor (Homo sapiens), sequence (P08581 whole entry): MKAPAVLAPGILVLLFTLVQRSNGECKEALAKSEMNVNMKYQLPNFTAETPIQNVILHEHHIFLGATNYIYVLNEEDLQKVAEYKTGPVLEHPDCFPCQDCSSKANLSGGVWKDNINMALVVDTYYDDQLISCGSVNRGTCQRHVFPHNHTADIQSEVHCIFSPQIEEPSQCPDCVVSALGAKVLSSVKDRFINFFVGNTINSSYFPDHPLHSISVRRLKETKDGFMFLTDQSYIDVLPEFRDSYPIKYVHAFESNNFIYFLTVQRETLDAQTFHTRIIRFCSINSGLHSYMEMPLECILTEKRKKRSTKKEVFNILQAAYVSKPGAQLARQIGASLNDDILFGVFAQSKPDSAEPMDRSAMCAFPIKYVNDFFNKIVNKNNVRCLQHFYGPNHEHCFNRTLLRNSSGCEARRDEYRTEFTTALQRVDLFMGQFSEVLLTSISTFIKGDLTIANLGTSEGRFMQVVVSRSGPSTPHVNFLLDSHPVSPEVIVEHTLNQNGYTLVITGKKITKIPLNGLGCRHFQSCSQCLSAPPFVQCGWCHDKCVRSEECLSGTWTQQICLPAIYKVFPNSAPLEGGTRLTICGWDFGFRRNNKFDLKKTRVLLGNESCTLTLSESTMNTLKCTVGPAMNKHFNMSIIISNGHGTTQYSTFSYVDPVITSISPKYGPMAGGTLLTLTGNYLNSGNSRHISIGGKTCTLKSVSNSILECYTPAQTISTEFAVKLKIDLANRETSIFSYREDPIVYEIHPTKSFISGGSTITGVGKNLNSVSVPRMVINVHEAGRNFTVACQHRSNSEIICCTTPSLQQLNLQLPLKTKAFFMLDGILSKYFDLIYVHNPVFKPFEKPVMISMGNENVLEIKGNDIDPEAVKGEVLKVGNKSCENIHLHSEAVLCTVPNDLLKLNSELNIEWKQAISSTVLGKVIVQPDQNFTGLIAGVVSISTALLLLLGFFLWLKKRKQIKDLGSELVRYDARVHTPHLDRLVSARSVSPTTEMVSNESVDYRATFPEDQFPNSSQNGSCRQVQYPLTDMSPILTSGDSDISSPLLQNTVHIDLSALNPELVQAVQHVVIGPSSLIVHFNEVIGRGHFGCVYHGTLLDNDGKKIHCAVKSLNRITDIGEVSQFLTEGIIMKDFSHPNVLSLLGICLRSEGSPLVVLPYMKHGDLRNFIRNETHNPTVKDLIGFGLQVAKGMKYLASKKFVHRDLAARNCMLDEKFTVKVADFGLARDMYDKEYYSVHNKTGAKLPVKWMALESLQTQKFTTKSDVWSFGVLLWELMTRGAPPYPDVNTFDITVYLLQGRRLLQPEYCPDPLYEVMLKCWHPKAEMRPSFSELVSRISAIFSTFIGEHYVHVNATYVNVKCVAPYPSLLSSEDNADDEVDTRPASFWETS

One may read the EC50 as the concentration giving half of the maximal effect. Read a high EC50 as a need for much substance. Broadly, the IC50 is the point on the concentration scale where inhibition reaches its midpoint. A lower IC50 goes with higher potency. For orientation: half-life means how long it takes for the measured level to halve. A lower half-life goes with rapid decline. Take `CC(=O)n1cc(Nc2ccc(I)cc2F)c(C(=O)O)c1`: the EC50 in the series on COLO 205 was > 50000 nM. This compound came in with an IC50 in series [1] of 220 nM. Besides, the half-life in [2] came out at 29 min; in series [3], 20 min.

Consider `CC(=O)c1c(F)c(C(=O)NOC[C@@H](O)CO)c(Nc2ccc(I)cc2F)n1C`, for which the EC50 came to 58 nM in the series on COLO 205 and 48 nM in the series with A-375. This compound also showed an IC50 in [1] of 19 nM. Further, the half-life in series [2] was found to be 115 min; in series [3] it was 49 min.

`CC(=O)n1cc(C(=O)O)c(Nc2ccc(I)cc2F)c1C` came in with an EC50 with COLO 205 of 21000 nM. This compound yielded an IC50 in series [1] of 72 nM. The figures for the half-life in [2] and in series [3] were 29 min and 21 min, respectively.

With `CC(=O)c1cc(C(=O)NOC[C@@H](O)CO)c(Nc2ccc(I)cc2F)n1C`, the EC50 in the series on COLO 205 came out at 11 nM; in the series on A-375, 17 nM. For the same compound, the IC50 in [1] was 11 nM. Besides, the values for the half-life in [2] and in series [3] were 150 min and 68 min, respectively.

For `CC(=O)c1c(Cl)c(C(=O)NOCCO)c(Nc2ccc(I)cc2F)n1C`, the EC50 in the series with COLO 205 stood at 7 nM; with A-375 it was 28 nM. Further, the IC50 in series [1] stood at 18 nM. Further, the half-life was found to be 7 min in [2] and 6 min in [3].

Take `CC(=O)c1cc(C(=O)NOCCCO)c(Nc2ccc(I)cc2F)n1C`: the figures for the EC50 in the series on COLO 205 and with A-375 were 104 nM and 176 nM, respectively. For the same compound, 46 nM corresponded to half-maximal inhibition in series [1] (IC50). Besides, the half-life in series [2] worked out at 43 min; in series [3], 13 min.

In the case of `CC(=O)c1cc(C(=O)NCCCO)c(Nc2ccc(I)cc2F)n1C`, the results for the half-maximal effective concentration (EC50) with COLO 205 and in the series with A-375 were 128 nM and 313 nM, respectively. The same compound yielded an IC50 in [1] of 90 nM. Further, the half-life was 95 min in series [2] and 10 min in series [3].

As to `CC(=O)c1cc(C(=O)N2CC[C@@H](O)C2)c(Nc2ccc(I)cc2F)n1C`, the inhibition entry in series [4], in series [5], in [6], in [7], in [8] and in series [9] was “inactive” throughout. Also, the inhibition result in series [10], in series [11], in [12], in [13], in series [14] and in [15] was “inactive” in each case. Also, the inhibition entry in series [16], in series [17], in series [18], in [19], in series [20] and in series [21] was “inactive” each time. For the same compound, the EC50 in the series with COLO 205 stood at 84 nM; with A-375, 127 nM. Further, the IC50 in [1] came out at 13 nM. The half-life amounted to 14 min in [2] and 9 min in series [3].

Regarding `CC(=O)c1cc(C(=O)N2CC(N)C2)c(Nc2ccc(I)cc2F)n1C`, the inhibition result in [4], in series [5], in series [6], in [7], in [8] and in [9] was “inactive” in each case. Further, the inhibition result in [10], in series [11], in series [12], in series [13], in series [14] and in [15] was “inactive” each time. The inhibition entry in [16], in series [17], in [18], in series [19], in series [20] and in [21] was “inactive” throughout. Moreover, the EC50 was 37 nM with COLO 205 and 39 nM with A-375. In series [1], this compound gave an IC50 of 7 nM. Besides, the half-life in series [2] was 55 min; in series [3], 64 min.

Compound `CC(=O)n1cc(Nc2ccc(I)cc2F)c(C(=O)NOCCO)c1` yielded a concentration for a half-maximal effect (EC50) in the series with COLO 205 of 3100 nM. The same compound had an IC50 in [1] of 11 nM. The half-life in [2] came to 3 min; in series [3], 6 min.

As for `CC(=O)c1cc(C(=O)NOC(CO)CO)c(Nc2ccc(I)cc2F)n1C`, the EC50 with COLO 205 turned out to be 20 nM; in the series on A-375 it was 33 nM. This compound yielded a concentration for half-maximal inhibition (IC50) in series [1] of 19 nM. Also, the half-life in series [2] came to 90 min; in [3], 16 min.

On to `CC(=O)c1cc(C(=O)O)c(Nc2ccc(I)cc2F)n1C`, for which the EC50 in the series on COLO 205 is 7100 nM; with A-375 it was 2650 nM. Further, half-maximal inhibition in series [1] (IC50) was put at 42 nM. Moreover, the half-life in [2] is 123 min; in series [3], 7 min.

In the series on COLO 205, `CC(=O)n1cc(C(=O)NOCCO)c(Nc2ccc(I)cc2F)c1C` had an EC50 of 10000 nM. The IC50 in series [1] stood at 20 nM. The half-life in series [2] was determined as 8 min; in series [3] it was 2 min.

Regarding `CC(=O)c1c(F)c(C(=O)NOC[C@H](O)CO)c(Nc2ccc(I)cc2F)n1C`, the EC50 worked out at 45 nM in the series on COLO 205 and 72 nM in the series with A-375. The half-inhibitory concentration (IC50) in series [1] was found to be 29 nM. Also, the half-life in series [2] came to 107 min; in series [3], 28 min.

Regarding `CC(=O)c1c(Cl)c(C(=O)NOC[C@@H](O)CO)c(Nc2ccc(I)cc2F)n1C`, the EC50 came to 18 nM in the series with COLO 205 and 29 nM in the series with A-375. In series [1], this compound displayed an IC50 of 13 nM. For the same compound, the values for the half-life in series [2] and in series [3] were 38 min and 30 min, respectively.

(Values after ChEMBL document CHEMBL1177801, “Structure-based design and synthesis of pyrrole derivatives as MEK inhibitors” (Bioorg Med Chem Lett, 2010).)
